Results from ChEMBL document CHEMBL5120973, “Discovery of Desmuramylpeptide NOD2 Agonists with Single-Digit Nanomolar Potency” (ACS Med Chem Lett, 2022).
The source made the active and inactive calls.

Legend:
[1] = tested on: PBMC; experiment: Synergistic potentiation of LPS-induced cytotoxicity of human PBMCs against human K562 cells assessed as increase in dead cells level at 1 uM incubated for 18 hrs before addition of K562 cells by CFSE/Sytox Blue staining based flow cytometry relative to control
[2] = tested on: PBMC; experiment: Synergistic potentiation of IFN-gamma-induced cytotoxicity of human PBMCs against human K562 cells assessed as increase in dead cells level at 1 uM incubated for 18 hrs before addition of K562 cells by CFSE/Sytox Blue staining based flow cytometry relative to control
[3] = biological target: Nucleotide-binding oligomerization domain-containing protein 2 (Homo sapiens) (UniProt Q9HC29); experiment: Agonist activity at NOD2 in human PBMC assessed as induction of IL-6 production at 1 uM incubated for 18 hrs; format: cell-based; conditions: filed as agonist
Method in brief: (§1)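 500,000 cells/well in 500 μL medium, treated 18 h at 37 °C, 5% CO2 against a 0.1% DMSO vehicle. Cell-free supernatants stored at -80 °C. Cytokines measured by cytometric bead array (human inflammatory cytokines) on a flow cytometer.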

[4] = biological target: Nucleotide-binding oligomerization domain-containing protein 2 (Homo sapiens) (UniProt Q9HC29); experiment: Agonist activity at NOD2 in human PBMC assessed as induction of IL-8 production at 1 uM incubated for 18 hrs; format: cell-based; conditions: filed as agonist
Method in brief: as §1

[5] = biological target: Nucleotide-binding oligomerization domain-containing protein 2 (Homo sapiens) (UniProt Q9HC29); experiment: Agonist activity at NOD2 in human PBMC assessed as induction of IL-1beta production at 1 uM incubated for 18 hrs; format: cell-based; conditions: filed as agonist
Method in brief: as §1

[6] = biological target: Nucleotide-binding oligomerization domain-containing protein 2 (Homo sapiens) (UniProt Q9HC29); experiment: Agonist activity at NOD2 in human PBMC assessed as induction of TNFalpha production at 1 uM incubated for 18 hrs; format: cell-based; conditions: filed as agonist
Method in brief: as §1

[7] = biological target: Nucleotide-binding oligomerization domain-containing protein 2 (Homo sapiens) (UniProt Q9HC29); experiment: Synergistic agonist activity at NOD2 in human PBMC assessed as induction of IL-1beta production at 1 uM incubated for 18 hrs in presence of IFN-gamma; format: cell-based; conditions: filed as agonist
Method in brief: (§2)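 PBMCs (500,000/well) treated with agonist at 1 μM together with LPS (10 ng/mL) or IFN-γ (200 U/mL); vehicle 0.1% DMSO. Supernatants taken after 18 h at 37 °C, 5% CO2, stored at -80 °C, then assayed for cytokines by cytometric bead array on a flow cytometer.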

[8] = biological target: Nucleotide-binding oligomerization domain-containing protein 2 (Homo sapiens) (UniProt Q9HC29); experiment: Synergistic agonist activity at NOD2 in human PBMC assessed as induction of IL-6 production at 1 uM incubated for 18 hrs in presence of IFN-gamma; format: cell-based; conditions: filed as agonist
Method in brief: as §2

[9] = biological target: Nucleotide-binding oligomerization domain-containing protein 2 (Homo sapiens) (UniProt Q9HC29); experiment: Synergistic agonist activity at NOD2 in human PBMC assessed as induction of TNF-alpha production at 1 uM incubated for 18 hrs in presence of LPS; format: cell-based; conditions: filed as agonist
Method in brief: as §2

[10] = biological target: T1, Nucleotide-binding oligomerization domain-containing protein 2 (Mus musculus) (UniProt Q8K3Z0); experiment: Agonist activity at mouse NOD2 expressed in RAW -Blue NOD2 reporter cells by colorimetry based SEAP assay; conditions: filed as agonist
T1 sequence (whole entry): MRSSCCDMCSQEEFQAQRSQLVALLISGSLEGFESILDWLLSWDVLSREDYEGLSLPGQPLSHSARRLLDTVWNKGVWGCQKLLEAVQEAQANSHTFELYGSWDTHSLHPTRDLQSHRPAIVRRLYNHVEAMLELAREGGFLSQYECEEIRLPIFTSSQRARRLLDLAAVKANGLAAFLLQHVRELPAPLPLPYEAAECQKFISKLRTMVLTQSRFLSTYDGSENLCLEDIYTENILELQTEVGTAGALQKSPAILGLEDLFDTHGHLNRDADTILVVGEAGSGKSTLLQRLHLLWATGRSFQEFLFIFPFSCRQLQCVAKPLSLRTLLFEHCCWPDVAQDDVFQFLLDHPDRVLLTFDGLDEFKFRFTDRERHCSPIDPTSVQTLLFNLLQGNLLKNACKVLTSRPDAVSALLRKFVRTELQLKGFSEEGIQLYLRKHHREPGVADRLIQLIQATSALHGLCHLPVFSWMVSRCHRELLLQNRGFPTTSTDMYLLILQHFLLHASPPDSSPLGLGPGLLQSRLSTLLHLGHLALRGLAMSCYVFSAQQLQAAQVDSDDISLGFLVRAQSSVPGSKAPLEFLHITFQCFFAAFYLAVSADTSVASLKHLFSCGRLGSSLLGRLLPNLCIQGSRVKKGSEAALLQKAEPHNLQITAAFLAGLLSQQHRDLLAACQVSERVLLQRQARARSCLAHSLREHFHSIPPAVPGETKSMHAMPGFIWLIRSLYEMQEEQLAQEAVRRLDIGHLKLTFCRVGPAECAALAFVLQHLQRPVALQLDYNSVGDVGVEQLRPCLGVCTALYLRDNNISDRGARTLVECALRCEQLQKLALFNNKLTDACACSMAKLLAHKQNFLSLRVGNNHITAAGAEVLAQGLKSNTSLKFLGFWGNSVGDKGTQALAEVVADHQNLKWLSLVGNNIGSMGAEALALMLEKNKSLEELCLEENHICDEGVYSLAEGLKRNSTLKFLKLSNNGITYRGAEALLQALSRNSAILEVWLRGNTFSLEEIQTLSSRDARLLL

[11] = biological target: Nucleotide-binding oligomerization domain-containing protein 2 (Homo sapiens) (UniProt Q9HC29); experiment: Synergistic agonist activity at NOD2 in human PBMC assessed as induction of TNFalpha production at 1 uM incubated for 18 hrs in presence of IFN-gamma; format: cell-based; conditions: filed as agonist
Method in brief: as §2

[12] = biological target: Nucleotide-binding oligomerization domain-containing protein 2 (Homo sapiens) (UniProt Q9HC29); experiment: Synergistic agonist activity at NOD2 in human PBMC assessed as induction of IL-6 production at 1 uM incubated for 18 hrs in presence of LPS; format: cell-based; conditions: filed as agonist
Method in brief: as §2

[13] = biological target: Nucleotide-binding oligomerization domain-containing protein 2 (Homo sapiens) (UniProt Q9HC29); experiment: Synergistic agonist activity at NOD2 in human PBMC assessed as induction of IL-1beta production at 1 uM incubated for 18 hrs in presence of LPS; format: cell-based; conditions: filed as agonist
Method in brief: as §2

Measured: Activity

Chain of Nucleotide-binding oligomerization domain-containing protein 2 (Homo sapiens) (Q9HC29 whole entry, the tested form may be a part): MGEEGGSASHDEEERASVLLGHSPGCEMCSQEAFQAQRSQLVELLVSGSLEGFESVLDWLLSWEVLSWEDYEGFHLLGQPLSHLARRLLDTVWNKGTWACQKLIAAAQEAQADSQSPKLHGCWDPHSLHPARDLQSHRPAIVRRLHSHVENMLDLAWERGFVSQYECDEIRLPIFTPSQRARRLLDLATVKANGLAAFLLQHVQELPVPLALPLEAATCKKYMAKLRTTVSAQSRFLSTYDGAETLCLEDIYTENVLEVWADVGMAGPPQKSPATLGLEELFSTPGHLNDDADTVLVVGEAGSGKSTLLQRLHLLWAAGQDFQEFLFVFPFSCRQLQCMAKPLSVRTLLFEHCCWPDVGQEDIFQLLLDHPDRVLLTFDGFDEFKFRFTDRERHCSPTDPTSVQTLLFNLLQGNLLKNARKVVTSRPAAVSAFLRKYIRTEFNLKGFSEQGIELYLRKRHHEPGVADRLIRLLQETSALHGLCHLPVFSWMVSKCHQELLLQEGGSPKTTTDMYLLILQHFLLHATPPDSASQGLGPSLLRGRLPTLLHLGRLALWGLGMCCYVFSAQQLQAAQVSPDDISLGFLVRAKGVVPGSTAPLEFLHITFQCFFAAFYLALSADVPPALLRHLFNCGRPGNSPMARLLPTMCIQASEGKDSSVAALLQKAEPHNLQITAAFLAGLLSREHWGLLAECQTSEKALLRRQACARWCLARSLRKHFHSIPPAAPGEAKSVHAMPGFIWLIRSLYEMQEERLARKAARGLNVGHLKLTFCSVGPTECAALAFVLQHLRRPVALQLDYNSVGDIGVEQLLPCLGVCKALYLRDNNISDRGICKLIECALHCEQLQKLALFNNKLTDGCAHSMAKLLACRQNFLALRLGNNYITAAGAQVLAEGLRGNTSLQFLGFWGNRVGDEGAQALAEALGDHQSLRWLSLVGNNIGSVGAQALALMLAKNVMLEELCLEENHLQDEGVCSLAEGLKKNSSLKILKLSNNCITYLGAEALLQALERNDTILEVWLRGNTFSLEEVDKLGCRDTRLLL

COc1cc(/C=C/C(=O)NCC(=O)N[C@H](C(=O)N[C@H](CCC(=O)OC2CCCC2)C(=O)OC2CCCC2)C(C)C)ccc1O
active: [1] | [2]

CC(=O)N[C@@H]1[C@@H](O[C@H](C)C(=O)N[C@@H](C)C(=O)N[C@H](CCC(=O)O)C(N)=O)[C@@H](O)[C@@H](CO)O[C@H]1O
active: [3] | [4] | [5] | [6]

CCOC(=O)CC[C@@H](NC(=O)[C@@H](NC(=O)CNC(=O)/C=C/c1ccc(OC(=O)CC23CC4CC(CC(C4)C2)C3)c(OC)c1)C(C)C)C(=O)OCC
active: [7] | [3] | [1] | [8] | [9] | [4] | [2] | [10] | [5] | [6] | [11] | [12] | [13]
